Source: ChEMBL document CHEMBL1165862, “Synthesis and pharmacological evaluation of novel 5-substituted-1-(phenylsulfonyl)-2-methylbenzimidazole derivatives as anti-inflammatory and analgesic agents” (Eur J Med Chem, 2010)

Key:
[1] = system: Rattus norvegicus; assay: Antiinflammatory activity in Sprague-Dawley rat assessed as reduction of carrageenan-induced paw edema at 200 mg/kg, po administered 30 mins before carrageenan challenge measured after 1 hr by mercury displacement method relative to control; assay type: functional; design: scale not given: the % may be the effect or the level left
Outline: (§1)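 Rats (150–230 g; groups of six), paw edema induced with 1.0% carrageenan. Compounds given p.o. as suspensions in 2% sodium CMC 30 min before carrageenan, test compounds at 200 mg/kg and indomethacin standard at 50 mg/kg; 2% CMC served as control. Paw volume measured by mercury-displacement plethysmography. Mean ± SEM of six animals.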

[2] = system: Mus musculus; assay: Analgesic activity in albino mouse assessed as protection against acetic acid-induced writhing at 100 mg/kg, po administered 30 mins prior to acetic acid challenge measured after 15 mins; assay type: functional
Outline: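 Albino mice of either sex, 20–25 g, groups of six. Dosed orally as suspension in 2% CMC 30 min before i.p. acetic acid (0.6% v/v in distilled water, 1 mL/kg); controls given 2% CMC alone, standard acetyl salicylic acid. Writhes per animal counted for 15 min; activity expressed as percentage protection. Mean ± SEM, n = 6.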

[3] = system: Rattus norvegicus; assay: Gastrointestinal toxicity in Sprague-Dawley rat assessed as lengths of longest diameters of lesions at 20 mg/kg, po after 6 hrs; assay type: organism-based; design: dose 20 mg/kg, route oral; details: in vivo
Outline: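 SD rats of either sex (150–200 g), groups of six; dosed orally in 0.1% Tween 80, vehicle as control. Stomachs taken 6 h later, ligated and stored overnight in 2% v/v formol saline. Next day opened along greater curvature, washed in warm water and viewed under 3-fold magnifier. Longest lesion diameters summed per animal as total lesion score (mm); group mean ± SEM.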

[4] = system: Rattus norvegicus; assay: Antiinflammatory activity in Sprague-Dawley rat assessed as reduction of carrageenan-induced paw edema at 50 mg/kg, po administered 30 mins before carrageenan challenge measured after 1 hr by mercury displacement method relative to control; assay type: functional; design: scale not given: the % may be the effect or the level left; outline: as §1

SMILES: Cc1nc2cc(NCc3ccccc3Cl)ccc2n1S(=O)(=O)c1ccccc1
- Activity [1]: 8.6%

SMILES: Cc1nc2cc(Nc3ccc(N)cc3)ccc2n1S(=O)(=O)c1ccccc1
- Activity [1]: 39.7%
- Activity [2]: 56.9%
- Activity [3]: 16 mm

SMILES: CCNc1ccc2c(c1)nc(C)n2S(=O)(=O)c1ccccc1
- Activity [1]: 7.2%

SMILES: CCCCNc1ccc2c(c1)nc(C)n2S(=O)(=O)c1ccccc1
- Activity [1]: 7.9%

SMILES: Cc1nc2cc(Nc3ccc([N+](=O)[O-])cc3)ccc2n1S(=O)(=O)c1ccccc1
- Activity [1]: 10.6%

SMILES: Cc1nc2cc(NCc3ccc([N+](=O)[O-])cc3)ccc2n1S(=O)(=O)c1ccccc1
- Activity [1]: 10.8%

SMILES: CCCNc1ccc2c(c1)nc(C)n2S(=O)(=O)c1ccccc1
- Activity [1]: 7.7%

SMILES: Cc1nc2cc(Nc3ccccc3N)ccc2n1S(=O)(=O)c1ccccc1
- Activity [1]: 37%
- Activity [2]: 55.3%
- Activity [3]: 14 mm

SMILES: Cc1nc2cc(Nc3ccccc3[N+](=O)[O-])ccc2n1S(=O)(=O)c1ccccc1
- Activity [1]: 10.2%

SMILES: Cc1nc2cc(NCc3ccc(Cl)cc3)ccc2n1S(=O)(=O)c1ccccc1
- Activity [1]: 9.2%

SMILES: Cc1nc2cc(NCc3ccc(N)cc3)ccc2n1S(=O)(=O)c1ccccc1
- Activity [1]: 33.7%
- Activity [3]: 15 mm

SMILES: CNc1ccc2c(c1)nc(C)n2S(=O)(=O)c1ccccc1
- Activity [1]: 6.7%

SMILES: CC(=O)Oc1ccccc1C(=O)O [ASPIRIN]
- Activity [2]: 57.8%

SMILES: COc1ccc2c(c1)c(CC(=O)O)c(C)n2C(=O)c1ccc(Cl)cc1 [INDOMETHACIN]
- Activity [3]: 26 mm
- Activity [4]: 43.4%
